Test results taken from ChEMBL document CHEMBL2331406, “In vitro activity of scorpiand-like azamacrocycle derivatives in promastigotes and intracellular amastigotes of Leishmania infantum and Leishmania braziliensis” (Eur J Med Chem, 2013).
One block for each compound: values may come before it. Calls of active or inactive are those of the source. The rule behind the calls is not given here.

Tests used:
Leishmania infantum [1] = test: Antileishmanial activity against promastigote form of Leishmania infantum MCAN/ES/2001/UCM-10 assessed as swollen mitochondria at IC25 concentration after 96 hrs by […] electron microscopic analysis relative to control; format: functional, organism-based
How it was run: (§1)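 Promastigotes at 5 × 10^5 cells/mL in MTL medium with compound at IC25 for 96 h. Ultrastructure examined by transmission electron microscopy against untreated control parasites.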

Leishmania infantum [2] = test: Antileishmanial activity against promastigote form of Leishmania infantum MCAN/ES/2001/UCM-10 assessed as swollen kinetoplast at IC25 concentration after 96 hrs by […] electron microscopic analysis relative to control; format: functional, organism-based; how it was run: as §1
Leishmania infantum [3] = test: Antileishmanial activity against promastigote form of Leishmania infantum MCAN/ES/2001/UCM-10 assessed as corrugated cytoplasmic membrane at IC25 concentration after 96 hrs by […] electron microscopic analysis; format: functional, organism-based; how it was run: as §1
Leishmania infantum [4] = test: Inhibition of promastigote form Leishmania infantum MCAN/ES/2001/UCM-10 Fe-SOD at 5 uM by NBT reduction assay relative to control
How it was run: (§2)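 Promastigotes sonicated in sucrose/Tris-HCl/EDTA buffer, pH 7.8, and centrifuged. Protein precipitating at 35–85% ammonium sulphate desalted into 20 mM potassium phosphate with 1 mM EDTA, pH 7.8. Protein measured by Bradford. Fe-SOD activity read spectrophotometrically as inhibition of NBT reduction by superoxide, with compounds at 0.1–50. IC50 by linear regression of Kc values; three determinations; Newman-Keuls test vs control homogenate.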

Leishmania braziliensis [5] = test: Antileishmanial activity against promastigote form of […] MHOM/BR/1975/M2904 infected in J774.2 cells assessed as inhibition of number of amastigotes per host cell at IC25 concentration incubated for 12 hrs followed by compound washout measured after 48 hrs by microscopic analysis; format: functional, MHOM/BR/75/M2904
How it was run: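 J774.2 cells seeded at 1 × 10^4 cells/well on coverslips and cultured 2 days. Infected with promastigotes at 10:1 with drug at IC25 added immediately, for 12 h at 37 °C in 5% CO2. Parasites and drug washed out, then grown 10 days with washing and fresh medium every 48 h. On methanol-fixed, Giemsa-stained slides, % infected cells and amastigotes per infected cell scored from more than 200 host cells. Three determinations.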

Leishmania infantum [6] = test: Antileishmanial activity against promastigote form of Leishmania infantum MCAN/ES/2001/UCM-10 assessed as cytoplasmic membrane disruption at IC25 concentration after 96 hrs by […] electron microscopic analysis relative to control; format: functional, organism-based; how it was run: as §1
[7] = test system: Leishmania braziliensis MHOM/BR/75/M2904; test: Inhibition of promastigote form Leishmania braziliensis MHOM/BR/1975/M2904 Fe-SOD at 12.5 uM by NBT reduction assay relative to control; how it was run: as §2
[8] = Ratio of compound selectivity index to glucantime selectivity index for amastigote form of Leishmania infantum MCAN/ES/2001/UCM-10 infected in J774.2 cells over mouse J774.2 cells
How it was run: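 J774.2 macrophages in MEM + 2 mM glutamine + 20% inactivated FCS were infected with stationary-phase promastigotes (10:1) for 24 h at 37 °C, 5% CO2. After washing, compounds were added at […] for 72 h. Amastigote reduction was scored in methanol-fixed, Giemsa-stained preparations; IC50 by regression; triplicates. SI = J774.2 IC50 (72 h flow cytometry)/amastigote IC50; ratio is versus Glucantime SI.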

Leishmania infantum [9] = test: Antileishmanial activity against promastigote form of Leishmania infantum MCAN/ES/2001/UCM-10 assessed as high electro density at IC25 concentration after 96 hrs by […] electron microscopic analysis; format: functional, organism-based; how it was run: as §1
Leishmania infantum [10] = test: Antileishmanial activity against promastigote form of Leishmania infantum MCAN/ES/2001/UCM-10 assessed as disorganized cytoplasm at IC25 concentration after 96 hrs by […] electron microscopic analysis relative to control; format: functional, organism-based; how it was run: as §1
Leishmania braziliensis [11] = test: Antileishmanial activity against promastigote form of Leishmania braziliensis MHOM/BR/1975/M2904 assessed as change in alanine metabolite production at IC25 concentration after 96 hrs by H1-NMR analysis; format: functional, MHOM/BR/75/M2904
How it was run: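 Promastigote cultures, initial 5 × 10^5 cells/mL, given the IC25 of compound; controls left untreated. Incubated 96 h at 28 °C, then centrifuged at 400g for 10 min. Excreted metabolites in the medium identified by 1H NMR spectra and compared with untreated control.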

Leishmania infantum [12] = test: Antileishmanial activity against promastigote form of Leishmania infantum MCAN/ES/2001/UCM-10 assessed as size reduction at IC25 concentration after 96 hrs by […] electron microscopic analysis; format: functional, organism-based; how it was run: as §1
[13] = Selectivity index, ratio of IC50 for mouse J774.2 cells to IC50 for axenic amastigote form of Leishmania infantum MCAN/ES/2001/UCM-10; format: toxicity; settings: J774.2 cells, read-out: Ratio IC50
How it was run: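 Axenic amastigotes obtained by 3-day promastigote transformation in supplemented M199 + 10% heat-inactivated FCS, pH 5.4, 37 °C. […] Host toxicity: J774.2, 72 h, PI/FDA flow cytometry. SI = macrophage IC50/axenic amastigote IC50; ratio is compound SI over Glucantime SI.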

Leishmania infantum [14] = test: Antileishmanial activity against promastigote form of Leishmania infantum MCAN/ES/2001/UCM-10 assessed as death-like aspect vesicles at IC25 concentration after 96 hrs by […] electron microscopic analysis relative to control; format: functional, organism-based; how it was run: as §1
Leishmania infantum [15] = test: Antileishmanial activity against promastigote form of Leishmania infantum MCAN/ES/2001/UCM-10 assessed as vacuoles in cytoplasm at IC25 concentration after 96 hrs by […] electron microscopic analysis relative to control; format: functional, organism-based; how it was run: as §1
Leishmania braziliensis [16] = test: Antileishmanial activity against promastigote form of Leishmania braziliensis MHOM/BR/1975/M2904 assessed as disorganized flagellum at IC25 concentration after 96 hrs by MET microscopic analysis; format: functional; settings: MHOM/BR/75/M2904; how it was run: as §1
Leishmania braziliensis [17] = test: Antileishmanial activity against promastigote form of Leishmania braziliensis MHOM/BR/1975/M2904 assessed as structural disruptions at IC25 concentration after 96 hrs by MET microscopic analysis; format: functional; settings: MHOM/BR/75/M2904; how it was run: as §1
Leishmania braziliensis [18] = test: Antileishmanial activity against promastigote form of Leishmania braziliensis MHOM/BR/1975/M2904 assessed as nuclear alterations at IC25 concentration after 96 hrs by MET microscopic analysis; format: functional; settings: MHOM/BR/75/M2904; how it was run: as §1
Leishmania braziliensis [19] = test: Antileishmanial activity against promastigote form of Leishmania braziliensis MHOM/BR/1975/M2904 assessed as disorganized flagellar pocket at IC25 concentration after 96 hrs by MET microscopic analysis; format: functional; settings: MHOM/BR/75/M2904; how it was run: as §1
Leishmania braziliensis [20] = test: Antileishmanial activity against promastigote form of Leishmania braziliensis MHOM/BR/1975/M2904 assessed as empty vacuoles at IC25 concentration after 96 hrs by MET microscopic analysis; format: functional; settings: MHOM/BR/75/M2904; how it was run: as §1
Leishmania infantum [21] = test: Antileishmanial activity against promastigote form of Leishmania infantum MCAN/ES/2001/UCM-10 assessed as mortality at IC25 concentration after 96 hrs by […] electron microscopic analysis; format: functional, organism-based; how it was run: as §1
Leishmania braziliensis [22] = test: Antileishmanial activity against promastigote form of Leishmania braziliensis MHOM/BR/1975/M2904 assessed as swollen parasites at IC25 concentration after 96 hrs by MET microscopic analysis; format: functional; settings: MHOM/BR/75/M2904; how it was run: as §1
Leishmania braziliensis [23] = test: Antileishmanial activity against promastigote form of Leishmania braziliensis MHOM/BR/1975/M2904 assessed as small vacuoles at IC25 concentration after 96 hrs by MET microscopic analysis; format: functional; settings: MHOM/BR/75/M2904; how it was run: as §1
Leishmania braziliensis [24] = test: Antileishmanial activity against promastigote form of Leishmania braziliensis MHOM/BR/1975/M2904 assessed as lipid natured cytoplasm at IC25 concentration after 96 hrs by MET microscopic analysis; format: functional; settings: MHOM/BR/75/M2904; how it was run: as §1

inhibition (Leishmania infantum [4]): 100%
inhibition [7]: 100%
Compound: Cl.c1cncc(CNCCN2CCNCc3cccc(n3)CNCC2)c1
Activity (Leishmania infantum [1]): Active
Activity (Leishmania infantum [2]): Active
Activity (Leishmania infantum [3]): Active
inhibition (INH) (Leishmania braziliensis [5]): 80%
Activity (Leishmania infantum [6]): Active
Ratio [8]: 149
Activity (Leishmania infantum [9]): Active
Activity (Leishmania infantum [10]): Active
Activity (Leishmania braziliensis [11]): 10%
Activity (Leishmania infantum [12]): Active
selectivity ratio [13]: 29.4

Compound: Cl.c1cc2nc(c1)CNCCN(CCNCc1cccc3ccccc13)CCNC2
Activity (Leishmania infantum [1]): Active
Activity (Leishmania infantum [2]): Active
Activity (Leishmania infantum [3]): Active
Activity (Leishmania infantum [14]): Active
inhibition (INH) (Leishmania braziliensis [5]): 59%
Ratio [8]: 42
Activity (Leishmania infantum [15]): Active
Activity (Leishmania infantum [9]): Active
Activity (Leishmania braziliensis [11]): 0%
Activity (Leishmania infantum [12]): Active
selectivity ratio [13]: 13

Compound: Br.NCCN1CCNCc2cccc(n2)CNCC1
inhibition (INH) (Leishmania braziliensis [5]): 55%
Ratio [8]: 18
Activity (Leishmania braziliensis [11]): 5%
selectivity ratio [13]: 8

Compound: Cl.c1ccc(CNCCN2CCNCc3cccc(n3)CNCC2)nc1
Activity (Leishmania braziliensis [16]): Active
Activity (Leishmania braziliensis [17]): Active
Activity (Leishmania braziliensis [18]): inactive
Activity (Leishmania braziliensis [19]): Active
Activity (Leishmania braziliensis [20]): Active
inhibition (INH) (Leishmania braziliensis [5]): 67%
Ratio [8]: 26
Activity (Leishmania infantum [21]): Active
Activity (Leishmania braziliensis [11]): 8%
selectivity ratio [13]: 10
Activity (Leishmania braziliensis [22]): Active
Activity (Leishmania braziliensis [23]): Active
Activity (Leishmania braziliensis [24]): Active
